Where only a bound is given, the exact number is not on record here.

Test [1] deals with RAC-alpha serine/threonine-protein kinase (Homo sapiens, UniProt P31749). Description: Inhibition of recombinant AKT1. The method in brief:
(§1)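 Purified recombinant kinase, 50 µL reaction. 1 µM [γ-33P]-ATP with substrate; compound added in 10% DMSO. Tested over several concentrations; IC50 in g/mL.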

The target in a further test is Aurora kinase B (Homo sapiens, UniProt Q96GD4). As to the kind of experiment: Inhibition of recombinant Aurora B. The method in brief: as §1
Sequence of Aurora kinase B (Q96GD4 whole entry): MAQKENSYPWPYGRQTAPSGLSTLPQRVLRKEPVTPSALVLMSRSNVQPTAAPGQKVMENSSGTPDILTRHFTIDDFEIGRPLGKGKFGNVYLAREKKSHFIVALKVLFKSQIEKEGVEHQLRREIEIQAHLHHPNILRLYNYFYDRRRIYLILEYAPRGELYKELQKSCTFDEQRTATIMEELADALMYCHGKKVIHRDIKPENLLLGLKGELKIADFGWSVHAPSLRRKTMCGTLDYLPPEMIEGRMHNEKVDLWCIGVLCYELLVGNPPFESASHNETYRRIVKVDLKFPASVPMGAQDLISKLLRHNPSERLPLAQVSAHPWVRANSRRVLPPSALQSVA
A further test has as its target T1, Aurora kinase A (Homo sapiens, UniProt O14965).
T1 sequence (O14965 whole entry): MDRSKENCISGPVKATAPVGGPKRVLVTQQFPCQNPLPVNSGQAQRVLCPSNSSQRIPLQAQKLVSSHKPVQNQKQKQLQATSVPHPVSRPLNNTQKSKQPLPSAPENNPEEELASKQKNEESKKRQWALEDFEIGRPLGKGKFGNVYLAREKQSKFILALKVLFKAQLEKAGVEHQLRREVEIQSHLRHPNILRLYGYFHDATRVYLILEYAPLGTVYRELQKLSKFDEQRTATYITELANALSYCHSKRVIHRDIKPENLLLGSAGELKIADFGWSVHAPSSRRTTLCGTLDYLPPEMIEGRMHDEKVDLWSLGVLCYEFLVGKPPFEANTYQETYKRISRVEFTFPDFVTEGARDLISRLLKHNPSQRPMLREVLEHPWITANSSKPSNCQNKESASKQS
As to the kind of experiment: Inhibition of recombinant Aurora A. In outline: as §1

The target of test [2] is T2, Receptor-type tyrosine-protein kinase FLT3 (Homo sapiens, UniProt P36888).
T2 sequence (P36888 whole entry): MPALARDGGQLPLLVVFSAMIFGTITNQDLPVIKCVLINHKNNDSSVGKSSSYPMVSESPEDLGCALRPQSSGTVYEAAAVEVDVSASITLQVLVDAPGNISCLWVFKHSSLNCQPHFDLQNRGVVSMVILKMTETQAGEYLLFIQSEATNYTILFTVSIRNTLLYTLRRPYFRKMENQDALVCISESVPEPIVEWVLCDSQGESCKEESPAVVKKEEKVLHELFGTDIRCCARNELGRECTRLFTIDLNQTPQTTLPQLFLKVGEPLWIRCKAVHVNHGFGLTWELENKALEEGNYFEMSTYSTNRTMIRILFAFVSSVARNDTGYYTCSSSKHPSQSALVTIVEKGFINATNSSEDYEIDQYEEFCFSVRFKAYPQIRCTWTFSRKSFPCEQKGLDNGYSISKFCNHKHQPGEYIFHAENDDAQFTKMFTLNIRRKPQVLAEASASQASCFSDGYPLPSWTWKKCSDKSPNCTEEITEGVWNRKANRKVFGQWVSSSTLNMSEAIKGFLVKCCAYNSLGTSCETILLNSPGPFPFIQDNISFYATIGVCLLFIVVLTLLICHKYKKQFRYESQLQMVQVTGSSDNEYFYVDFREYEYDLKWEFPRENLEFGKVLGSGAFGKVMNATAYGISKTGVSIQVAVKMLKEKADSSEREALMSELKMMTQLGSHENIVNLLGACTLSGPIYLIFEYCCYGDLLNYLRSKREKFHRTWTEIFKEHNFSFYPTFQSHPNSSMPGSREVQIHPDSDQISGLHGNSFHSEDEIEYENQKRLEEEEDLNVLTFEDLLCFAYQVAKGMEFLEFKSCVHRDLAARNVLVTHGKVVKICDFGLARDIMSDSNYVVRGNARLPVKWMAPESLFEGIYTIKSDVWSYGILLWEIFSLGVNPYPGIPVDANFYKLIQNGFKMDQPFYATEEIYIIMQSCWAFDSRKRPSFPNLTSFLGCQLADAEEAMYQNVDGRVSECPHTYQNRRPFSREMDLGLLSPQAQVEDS
Description: Inhibition of recombinant FLT3. In outline: as §1

The target of test [3] is Vascular endothelial growth factor receptor 2 (Homo sapiens, UniProt P35968). As to the kind of experiment: Inhibition of recombinant VEGFR2. In outline: as §1
Sequence of Vascular endothelial growth factor receptor 2 (P35968 whole entry): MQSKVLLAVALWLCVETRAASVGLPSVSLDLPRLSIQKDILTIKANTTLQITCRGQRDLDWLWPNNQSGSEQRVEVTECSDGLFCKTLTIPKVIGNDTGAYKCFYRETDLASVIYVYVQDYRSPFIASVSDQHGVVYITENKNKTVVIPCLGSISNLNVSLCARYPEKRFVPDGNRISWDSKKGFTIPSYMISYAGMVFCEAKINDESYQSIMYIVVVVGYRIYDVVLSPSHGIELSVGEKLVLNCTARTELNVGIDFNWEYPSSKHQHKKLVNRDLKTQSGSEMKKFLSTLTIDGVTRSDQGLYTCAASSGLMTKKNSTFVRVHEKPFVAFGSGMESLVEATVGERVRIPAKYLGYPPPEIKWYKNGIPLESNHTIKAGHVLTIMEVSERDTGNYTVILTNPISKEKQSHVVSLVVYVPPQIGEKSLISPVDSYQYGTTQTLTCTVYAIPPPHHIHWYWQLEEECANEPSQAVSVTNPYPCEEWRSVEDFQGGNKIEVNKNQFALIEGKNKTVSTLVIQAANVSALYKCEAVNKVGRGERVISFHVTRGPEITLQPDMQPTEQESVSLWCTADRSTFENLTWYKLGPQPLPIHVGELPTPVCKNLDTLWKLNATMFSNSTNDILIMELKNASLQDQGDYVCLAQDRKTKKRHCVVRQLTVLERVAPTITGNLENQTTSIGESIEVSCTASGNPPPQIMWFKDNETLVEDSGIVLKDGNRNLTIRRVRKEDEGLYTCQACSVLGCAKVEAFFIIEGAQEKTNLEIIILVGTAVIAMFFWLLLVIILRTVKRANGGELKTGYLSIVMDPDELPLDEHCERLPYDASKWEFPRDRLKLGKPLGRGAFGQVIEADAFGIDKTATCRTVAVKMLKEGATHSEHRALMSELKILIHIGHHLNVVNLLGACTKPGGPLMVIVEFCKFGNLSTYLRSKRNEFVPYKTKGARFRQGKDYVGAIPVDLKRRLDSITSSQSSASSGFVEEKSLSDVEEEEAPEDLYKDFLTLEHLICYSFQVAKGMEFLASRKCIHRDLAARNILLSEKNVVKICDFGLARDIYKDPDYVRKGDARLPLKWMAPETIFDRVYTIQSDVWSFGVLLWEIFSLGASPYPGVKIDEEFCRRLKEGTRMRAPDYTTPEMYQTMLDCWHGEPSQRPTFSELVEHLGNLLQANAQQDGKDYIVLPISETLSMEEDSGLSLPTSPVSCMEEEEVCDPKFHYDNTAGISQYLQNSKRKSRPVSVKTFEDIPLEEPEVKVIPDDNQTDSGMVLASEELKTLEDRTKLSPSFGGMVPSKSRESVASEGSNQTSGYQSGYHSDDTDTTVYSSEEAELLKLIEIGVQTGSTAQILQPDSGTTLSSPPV
In test [4] the target is Serine/threonine-protein kinase B-raf (Homo sapiens, UniProt P15056, V600E). Description: Inhibition of recombinant B-RAF-V600E mutant. In outline:
as §1

Test [5] has as its target T3, Serine/threonine-protein kinase PLK4 (Homo sapiens, UniProt O00444).
T3 sequence (O00444 whole entry): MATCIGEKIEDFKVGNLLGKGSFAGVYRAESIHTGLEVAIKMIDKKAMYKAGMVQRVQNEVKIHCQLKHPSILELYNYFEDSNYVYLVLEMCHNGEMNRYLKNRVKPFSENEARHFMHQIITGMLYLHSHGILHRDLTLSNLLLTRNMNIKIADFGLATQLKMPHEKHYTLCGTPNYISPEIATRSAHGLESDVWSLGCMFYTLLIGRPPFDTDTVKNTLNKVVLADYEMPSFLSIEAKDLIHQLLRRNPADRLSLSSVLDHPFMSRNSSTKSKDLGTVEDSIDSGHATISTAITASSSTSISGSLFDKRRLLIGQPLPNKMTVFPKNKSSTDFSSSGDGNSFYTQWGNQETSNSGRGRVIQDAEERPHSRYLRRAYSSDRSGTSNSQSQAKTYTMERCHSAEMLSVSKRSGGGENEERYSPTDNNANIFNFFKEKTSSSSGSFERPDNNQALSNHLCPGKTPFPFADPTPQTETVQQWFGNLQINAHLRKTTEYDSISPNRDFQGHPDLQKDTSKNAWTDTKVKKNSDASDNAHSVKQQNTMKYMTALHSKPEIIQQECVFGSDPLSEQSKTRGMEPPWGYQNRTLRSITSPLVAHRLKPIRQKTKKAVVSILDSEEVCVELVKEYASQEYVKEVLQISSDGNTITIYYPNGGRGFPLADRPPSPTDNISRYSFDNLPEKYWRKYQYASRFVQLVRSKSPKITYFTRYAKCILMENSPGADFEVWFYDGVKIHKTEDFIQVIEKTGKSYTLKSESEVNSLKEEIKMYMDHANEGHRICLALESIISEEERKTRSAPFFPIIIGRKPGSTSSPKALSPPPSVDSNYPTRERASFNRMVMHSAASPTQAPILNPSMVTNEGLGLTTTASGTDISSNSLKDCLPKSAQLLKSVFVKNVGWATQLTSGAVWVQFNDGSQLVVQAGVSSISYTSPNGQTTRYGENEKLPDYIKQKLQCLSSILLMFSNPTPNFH
Description: Inhibition of recombinant SAK.

Test [6] has as its target T4, NUAK family SNF1-like kinase 1 (Homo sapiens, UniProt O60285).
T4 sequence (O60285 whole entry): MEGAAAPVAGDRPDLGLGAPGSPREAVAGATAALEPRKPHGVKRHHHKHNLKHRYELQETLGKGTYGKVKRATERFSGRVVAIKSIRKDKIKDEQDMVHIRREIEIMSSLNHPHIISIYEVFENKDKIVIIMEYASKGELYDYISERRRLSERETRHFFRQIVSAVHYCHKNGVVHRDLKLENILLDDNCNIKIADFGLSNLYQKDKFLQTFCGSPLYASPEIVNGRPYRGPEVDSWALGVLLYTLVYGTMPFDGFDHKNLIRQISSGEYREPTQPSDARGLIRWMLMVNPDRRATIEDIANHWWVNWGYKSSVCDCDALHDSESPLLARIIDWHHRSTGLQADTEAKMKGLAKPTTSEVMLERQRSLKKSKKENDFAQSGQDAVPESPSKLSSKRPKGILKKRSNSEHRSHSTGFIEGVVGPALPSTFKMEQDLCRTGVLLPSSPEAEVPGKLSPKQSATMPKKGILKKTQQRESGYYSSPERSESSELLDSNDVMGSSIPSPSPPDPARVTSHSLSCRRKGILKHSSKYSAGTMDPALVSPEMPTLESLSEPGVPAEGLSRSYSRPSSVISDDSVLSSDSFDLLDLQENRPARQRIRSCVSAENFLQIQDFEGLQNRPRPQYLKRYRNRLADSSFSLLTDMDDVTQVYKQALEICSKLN
As to the kind of experiment: Inhibition of recombinant ARK5.

The target of test [7] is Cyclin-dependent kinase 2 (Homo sapiens, UniProt P24941). Description: Inhibition of recombinant CDK2/CycA. In outline:
as §1

The target in the next test is T5, Ephrin type-B receptor 4 (Homo sapiens, UniProt P54760).
T5 sequence (P54760 whole entry): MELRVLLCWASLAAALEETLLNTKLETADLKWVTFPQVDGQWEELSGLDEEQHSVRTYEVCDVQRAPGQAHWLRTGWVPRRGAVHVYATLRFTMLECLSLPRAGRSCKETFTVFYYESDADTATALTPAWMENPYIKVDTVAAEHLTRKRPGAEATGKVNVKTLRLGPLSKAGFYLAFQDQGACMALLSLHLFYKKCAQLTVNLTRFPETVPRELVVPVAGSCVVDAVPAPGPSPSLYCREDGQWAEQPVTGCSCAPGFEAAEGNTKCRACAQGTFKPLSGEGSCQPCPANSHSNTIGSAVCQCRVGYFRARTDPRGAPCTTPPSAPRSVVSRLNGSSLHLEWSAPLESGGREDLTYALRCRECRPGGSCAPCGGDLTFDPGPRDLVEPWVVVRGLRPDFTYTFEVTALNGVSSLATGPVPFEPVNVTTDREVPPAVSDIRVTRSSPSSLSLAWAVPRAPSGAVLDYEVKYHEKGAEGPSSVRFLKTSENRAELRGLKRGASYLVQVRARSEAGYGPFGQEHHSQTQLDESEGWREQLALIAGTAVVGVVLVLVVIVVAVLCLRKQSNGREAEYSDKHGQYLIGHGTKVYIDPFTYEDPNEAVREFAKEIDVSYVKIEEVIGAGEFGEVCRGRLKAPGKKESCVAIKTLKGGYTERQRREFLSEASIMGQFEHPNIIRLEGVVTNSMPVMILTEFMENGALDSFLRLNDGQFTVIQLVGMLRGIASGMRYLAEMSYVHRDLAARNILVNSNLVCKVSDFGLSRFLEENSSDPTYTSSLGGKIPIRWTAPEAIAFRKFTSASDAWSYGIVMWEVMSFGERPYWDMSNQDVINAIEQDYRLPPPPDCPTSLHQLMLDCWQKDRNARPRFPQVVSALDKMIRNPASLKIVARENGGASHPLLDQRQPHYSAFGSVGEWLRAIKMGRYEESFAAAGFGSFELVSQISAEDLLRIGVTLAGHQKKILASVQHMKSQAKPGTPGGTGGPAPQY
As to the kind of experiment: Inhibition of recombinant EPHB4. In outline:
as §1

Test [8] has as its target Platelet-derived growth factor receptor beta (Homo sapiens, UniProt P09619). As to the kind of experiment: Inhibition of recombinant PDGFRbeta.
Test [9] concerns the target Receptor tyrosine-protein kinase erbB-2 (Homo sapiens, UniProt P04626). Description: Inhibition of recombinant ERBB2.
The target of test [10] is Serine/threonine-protein kinase PLK1 (Homo sapiens, UniProt P53350). Description: Inhibition of recombinant PLK1.
Sequence of Serine/threonine-protein kinase PLK1 (P53350 whole entry): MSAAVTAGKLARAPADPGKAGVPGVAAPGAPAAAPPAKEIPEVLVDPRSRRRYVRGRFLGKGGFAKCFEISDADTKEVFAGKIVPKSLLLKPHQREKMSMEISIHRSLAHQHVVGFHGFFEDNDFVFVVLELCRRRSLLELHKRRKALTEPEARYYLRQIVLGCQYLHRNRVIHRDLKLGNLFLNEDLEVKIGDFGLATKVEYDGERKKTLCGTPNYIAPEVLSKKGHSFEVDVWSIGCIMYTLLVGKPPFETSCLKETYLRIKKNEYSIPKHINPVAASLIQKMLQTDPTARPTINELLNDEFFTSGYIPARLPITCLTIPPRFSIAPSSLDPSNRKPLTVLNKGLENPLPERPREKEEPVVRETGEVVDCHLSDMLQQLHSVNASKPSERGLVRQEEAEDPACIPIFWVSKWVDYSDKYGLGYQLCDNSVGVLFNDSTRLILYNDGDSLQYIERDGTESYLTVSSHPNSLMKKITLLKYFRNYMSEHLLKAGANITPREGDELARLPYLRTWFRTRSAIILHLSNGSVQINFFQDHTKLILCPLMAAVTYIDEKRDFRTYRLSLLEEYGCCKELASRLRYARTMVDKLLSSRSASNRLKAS
Test [11] addresses Casein kinase II subunit alpha (Homo sapiens, UniProt P68400). Description: Inhibition of recombinant CK2alpha1. In outline:
as §1

The target of another test is Angiopoietin-1 receptor (Homo sapiens, UniProt Q02763). As to the kind of experiment: Inhibition of recombinant TIE2.
Test [12] addresses Mitogen-activated protein kinase kinase kinase 8 (Homo sapiens, UniProt P41279). Description: Inhibition of recombinant COT.
The target in the next test is Focal adhesion kinase 1 (Homo sapiens, UniProt Q05397). As to the kind of experiment: Inhibition of recombinant FAK.
Test [13] has as its target Cyclin-dependent kinase 4/G1/S-specific cyclin-D1 (Homo sapiens, UniProt P11802). As to the kind of experiment: Inhibition of recombinant CDK4/CycD1.
Test [14] concerns the target Vascular endothelial growth factor receptor 3 (Homo sapiens, UniProt P35916). As to the kind of experiment: Inhibition of recombinant VEGFR3. In outline:
as §1

In test [15] the target is Insulin-like growth factor 1 receptor (Homo sapiens, UniProt P08069). Description: Inhibition of recombinant IGF1R. In outline:
as §1

Sequence of Casein kinase II subunit alpha (P68400 whole entry): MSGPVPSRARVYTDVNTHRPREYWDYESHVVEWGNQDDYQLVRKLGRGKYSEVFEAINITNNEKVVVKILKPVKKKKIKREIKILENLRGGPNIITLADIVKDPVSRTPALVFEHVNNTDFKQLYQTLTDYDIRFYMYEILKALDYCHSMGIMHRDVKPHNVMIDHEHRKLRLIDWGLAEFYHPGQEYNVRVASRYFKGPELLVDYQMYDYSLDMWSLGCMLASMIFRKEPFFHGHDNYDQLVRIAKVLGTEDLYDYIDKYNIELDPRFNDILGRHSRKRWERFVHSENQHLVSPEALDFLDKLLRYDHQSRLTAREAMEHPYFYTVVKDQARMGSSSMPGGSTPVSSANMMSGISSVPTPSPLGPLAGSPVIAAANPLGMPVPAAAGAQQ
Sequence of Receptor tyrosine-protein kinase erbB-2 (P04626 whole entry): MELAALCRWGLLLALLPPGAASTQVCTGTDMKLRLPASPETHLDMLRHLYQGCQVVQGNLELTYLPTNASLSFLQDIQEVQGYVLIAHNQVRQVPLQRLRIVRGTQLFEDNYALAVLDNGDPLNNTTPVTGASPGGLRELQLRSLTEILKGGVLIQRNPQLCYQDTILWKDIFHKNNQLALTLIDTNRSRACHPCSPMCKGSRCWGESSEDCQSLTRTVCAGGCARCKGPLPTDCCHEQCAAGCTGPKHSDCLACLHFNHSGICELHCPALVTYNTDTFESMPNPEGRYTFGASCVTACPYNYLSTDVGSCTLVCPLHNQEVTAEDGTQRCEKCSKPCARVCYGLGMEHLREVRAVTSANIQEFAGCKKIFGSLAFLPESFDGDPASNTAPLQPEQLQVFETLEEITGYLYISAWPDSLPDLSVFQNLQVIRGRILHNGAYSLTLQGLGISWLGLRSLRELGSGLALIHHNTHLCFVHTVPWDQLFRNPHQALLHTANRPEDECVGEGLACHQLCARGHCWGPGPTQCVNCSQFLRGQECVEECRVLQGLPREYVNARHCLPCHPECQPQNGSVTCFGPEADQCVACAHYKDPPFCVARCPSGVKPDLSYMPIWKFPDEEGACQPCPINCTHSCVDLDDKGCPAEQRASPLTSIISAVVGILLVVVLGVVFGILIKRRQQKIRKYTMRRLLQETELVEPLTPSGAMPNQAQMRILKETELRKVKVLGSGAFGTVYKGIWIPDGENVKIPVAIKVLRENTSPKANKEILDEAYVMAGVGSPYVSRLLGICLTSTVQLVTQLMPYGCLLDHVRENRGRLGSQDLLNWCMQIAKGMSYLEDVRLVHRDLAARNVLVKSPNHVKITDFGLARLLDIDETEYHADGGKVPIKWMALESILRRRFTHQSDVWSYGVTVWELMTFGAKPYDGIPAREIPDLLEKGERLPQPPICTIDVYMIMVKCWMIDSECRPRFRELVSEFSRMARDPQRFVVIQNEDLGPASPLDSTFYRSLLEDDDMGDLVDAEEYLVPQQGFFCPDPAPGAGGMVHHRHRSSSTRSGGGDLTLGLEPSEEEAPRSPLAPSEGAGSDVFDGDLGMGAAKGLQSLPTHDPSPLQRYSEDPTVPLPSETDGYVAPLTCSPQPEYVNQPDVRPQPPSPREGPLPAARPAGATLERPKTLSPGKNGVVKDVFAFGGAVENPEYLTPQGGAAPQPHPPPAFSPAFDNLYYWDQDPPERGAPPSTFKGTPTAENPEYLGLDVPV
Sequence of RAC-alpha serine/threonine-protein kinase (P31749 whole entry): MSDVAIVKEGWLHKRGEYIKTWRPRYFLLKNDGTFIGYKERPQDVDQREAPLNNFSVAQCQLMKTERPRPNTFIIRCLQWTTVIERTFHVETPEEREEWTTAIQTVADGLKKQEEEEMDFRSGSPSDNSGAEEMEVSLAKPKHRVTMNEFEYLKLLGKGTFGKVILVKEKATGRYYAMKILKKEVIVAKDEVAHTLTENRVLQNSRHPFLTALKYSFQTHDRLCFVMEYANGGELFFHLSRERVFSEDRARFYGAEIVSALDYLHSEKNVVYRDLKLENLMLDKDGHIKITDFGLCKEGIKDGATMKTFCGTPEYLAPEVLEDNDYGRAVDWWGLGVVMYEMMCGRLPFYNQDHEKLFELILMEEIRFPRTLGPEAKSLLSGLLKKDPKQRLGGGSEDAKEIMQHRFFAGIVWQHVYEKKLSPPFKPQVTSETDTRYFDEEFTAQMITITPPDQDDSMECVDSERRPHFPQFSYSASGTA
Sequence of Cyclin-dependent kinase 4/G1/S-specific cyclin-D1 (P11802 whole entry): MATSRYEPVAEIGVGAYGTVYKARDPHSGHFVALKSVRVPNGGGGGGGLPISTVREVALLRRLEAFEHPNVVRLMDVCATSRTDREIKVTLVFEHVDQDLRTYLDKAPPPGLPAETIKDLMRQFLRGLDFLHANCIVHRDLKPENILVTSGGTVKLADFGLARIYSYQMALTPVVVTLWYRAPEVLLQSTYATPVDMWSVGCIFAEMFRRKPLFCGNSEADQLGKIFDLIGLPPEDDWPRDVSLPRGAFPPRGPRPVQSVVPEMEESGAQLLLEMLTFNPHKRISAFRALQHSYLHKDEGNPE
Sequence of Cyclin-dependent kinase 4/G1/S-specific cyclin-D1 (P24385 whole entry, further chain): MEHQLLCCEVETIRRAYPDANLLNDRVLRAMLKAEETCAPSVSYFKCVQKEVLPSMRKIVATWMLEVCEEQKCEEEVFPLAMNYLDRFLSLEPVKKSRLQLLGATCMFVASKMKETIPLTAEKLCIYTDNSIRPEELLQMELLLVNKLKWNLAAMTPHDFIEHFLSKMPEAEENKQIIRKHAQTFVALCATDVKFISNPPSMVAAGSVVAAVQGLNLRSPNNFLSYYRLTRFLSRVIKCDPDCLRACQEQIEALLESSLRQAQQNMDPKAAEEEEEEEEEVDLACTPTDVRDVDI

Regarding `Cc1cc(O)cc2oc(=O)c3c(O)cc(OS(=O)(=O)O)cc3c12` [Alternariol 5-O-Sulfate], the IC50 was > 29.5 µM in [1]; 0.65 µM on Aurora kinase B; 1.15 µM at Aurora kinase A; 0.975 µM in [2]; 2.06 µM in test [3]; 2.18 µM in test [4]. Moreover, the IC50 in [5] was found to be 1.12 µM; in [6], 2.21 µM; in test [7], 2.48 µM.
For the molecule `Cc1cc(O)cc2oc(=O)c3c(O)cc(O)cc3c12` [CHEBI:64983], the IC50 was > 38.7 µM in test [1]; > 38.7 µM on Ephrin type-B receptor 4; 2.82 µM on Aurora kinase A; 3.67 µM in test [6]; 3.44 µM in test [8].
For `O=C1C[C@H](O)[C@@H]2c3c(ccc(O)c31)-c1ccc(O)c3c1[C@@]2(O)CCC3=O` [Altertoxin I], the 50% inhibitory concentration (IC50) is > 28.3 µM in test [9]; > 28.3 µM in [1]; 2.78 µM on Aurora kinase B; > 28.3 µM in test [10]; > 28.3 µM in test [11]; 1.87 µM in test [2]. Besides, in test [7], the IC50 was > 28.3 µM.
For `Cc1cc(O)c(O)cc1-c1cc(O)cc(O)c1C(=O)O` [Desmethylaltenusin], the IC50 in test [9], in test [1], in test [10], in test [11] and in test [7] was > 36.2 µM in each case.
For `COc1cc(O)c(C(=O)O)c(C2=C(C)C[C@@H](O)C2=O)c1` [Alternarienonic Acid], the IC50 (at Angiopoietin-1 receptor; in test [9]; in test [1]; on Ephrin type-B receptor 4; in test [12]; on Focal adhesion kinase 1) was > 35.9 µM each time. The IC50 in [10], in [13], in test [11], in [8] and in test [7] was > 35.9 µM in each case.
In the case of `COc1cc(O)c2c(=O)oc3c(O)c(O)cc(C)c3c2c1`, the IC50 in test [14] was 1.35 µM; in test [11] it was > 34.6 µM; in test [2], 1.83 µM; in test [3], 2.22 µM; in test [5], 2.87 µM; in test [15], 3.15 µM. Also, the IC50 in [6] was determined as 1.21 µM.
Regarding `COc1cc(O)c2c(=O)oc3cc(O)cc(C)c3c2c1`, in [11], the IC50 is > 36.7 µM.
